{"source": "paper PMC9260854", "about": "(Biochemistry, 2022)", "key": {"[1]": {"target": "T1, SULT2B1b, S347D, Y257A (Homo sapiens, UniProt O00204, S347D/Y257A)", "T1 sequence (O00204 1-365 Y257A/S347D)": "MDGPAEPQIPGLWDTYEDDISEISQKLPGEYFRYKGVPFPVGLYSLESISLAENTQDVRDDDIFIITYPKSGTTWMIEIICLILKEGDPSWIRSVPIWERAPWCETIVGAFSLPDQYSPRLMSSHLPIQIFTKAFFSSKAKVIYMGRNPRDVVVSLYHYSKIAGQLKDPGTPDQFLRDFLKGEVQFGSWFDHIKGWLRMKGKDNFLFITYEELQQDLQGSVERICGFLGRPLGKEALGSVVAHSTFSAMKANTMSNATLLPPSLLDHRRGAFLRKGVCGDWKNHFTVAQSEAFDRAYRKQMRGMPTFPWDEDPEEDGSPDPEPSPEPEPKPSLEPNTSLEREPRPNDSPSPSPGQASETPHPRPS", "assay": "Initial-rate parameters, direct-contact mutant Y257A"}, "[2]": {"target": "T2, SULT2B1b, S347D, W98A (Homo sapiens, UniProt O00204, S347D/W98A)", "T2 sequence (O00204 1-365 W98A/S347D)": "T1 sequence (O00204 1-365 Y257A/S347D) with W98A, A257Y", "assay": "Initial-rate parameters, direct-contact mutant W98A"}, "[3]": {"target": "T3, SULT2A1 (Homo sapiens, UniProt Q06520)", "T3 sequence (Q06520 1-285)": "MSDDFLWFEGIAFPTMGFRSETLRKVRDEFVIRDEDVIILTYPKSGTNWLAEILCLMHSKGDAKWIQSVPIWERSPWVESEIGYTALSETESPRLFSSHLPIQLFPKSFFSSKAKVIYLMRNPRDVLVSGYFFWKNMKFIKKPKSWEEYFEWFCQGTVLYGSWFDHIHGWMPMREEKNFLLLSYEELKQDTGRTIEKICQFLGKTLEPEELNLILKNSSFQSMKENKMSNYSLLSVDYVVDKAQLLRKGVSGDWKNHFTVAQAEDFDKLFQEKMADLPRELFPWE", "assay": "Initial-rate 1-HP sulfonation inhibition", "format": "biochemical"}, "[4]": {"target": "T4, SULT2B1b S347D spin-labeled at residue 21 (Homo sapiens, UniProt O00204, C225S/C278S/C81S/S21C/S347D)", "T4 sequence (O00204 1-365 S21C/C81S/C225S/C278S/S347D)": "T1 sequence (O00204 1-365 Y257A/S347D) with S21C, C81S, C225S, A257Y, C278S", "assay": "Initial-rate parameters, spin-labeled mutant 21", "format": "biochemical"}, "[5]": {"target": "T5, SULT2B1a (Homo sapiens, UniProt O00204)", "T5 sequence (O00204 1-350 isoform O00204-2)": "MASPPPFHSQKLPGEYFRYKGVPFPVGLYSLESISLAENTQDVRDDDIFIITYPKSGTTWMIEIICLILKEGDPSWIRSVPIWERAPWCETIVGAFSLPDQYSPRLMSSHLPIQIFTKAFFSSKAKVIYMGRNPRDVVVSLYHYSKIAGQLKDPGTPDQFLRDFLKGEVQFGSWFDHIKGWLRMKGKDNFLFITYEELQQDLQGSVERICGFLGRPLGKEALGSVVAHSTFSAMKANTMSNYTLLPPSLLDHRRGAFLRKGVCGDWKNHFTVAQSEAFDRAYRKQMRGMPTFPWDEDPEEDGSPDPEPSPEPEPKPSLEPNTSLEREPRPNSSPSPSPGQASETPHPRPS", "assay": "Initial-rate 1-HP sulfonation inhibition", "format": "biochemical"}, "[6]": {"target": "T6, SULT2B1b S347D (Homo sapiens, UniProt O00204, S347D)", "T6 sequence (O00204 1-365 S347D)": "T1 sequence (O00204 1-365 Y257A/S347D) with A257Y", "assay": "Equilibrium binding via intrinsic fluorescence", "conditions": "for pKd: Kd Quc", "in_short": "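Intrinsic fluorescence titrations of purified His/GST/MBP-tag-cleaved enzyme, excitation 290 nm, in KPO4 (50 mM), pH 7.5, 25 ± 2 °C. […] Triplicate averaged data were fit to a single-site-per-monomer model.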"}}, "note": "Changes are numbered by the printed parent chain. pKd, pKi: −log10 of the molar value. Where two headings read alike, the source gives them in different places."}
{"smiles": "O=c1c(O)c(-c2ccc(O)c(O)c2)oc2cc(O)cc(O)c12", "note": "[quercetin]", "values": [{"measurement": "pKi", "setting": "[1]", "value": 5.80}, {"measurement": "pKi", "setting": "[2]", "value": 5.28}, {"measurement": "inhibition by quercetin", "setting": "[3]", "value": "not inhibited"}, {"measurement": "inhibition by quercetin", "setting": "[3]; up to 100 μM quercetin", "value": "No inhibition was detected"}, {"measurement": "pKi", "setting": "[4]", "value": 6.48}, {"measurement": "inhibition by quercetin", "setting": "[5]; concentrations as high as 10 μM", "value": "does not detectably inhibit"}, {"measurement": "inhibition by quercetin", "setting": "[5]; up to 100 μM quercetin", "value": "No inhibition was detected"}, {"measurement": "pKd", "setting": "[6]; enzyme form E (no PAP)", "value": 5.28}, {"measurement": "pKd", "setting": "[6]; enzyme form E•PAP (PAP 30 μM)", "value": 6.46}, {"measurement": "increase of quercetin affinity", "setting": "[6]; saturation with PAPS", "value": 15, "unit": "fold"}]}
